Experiments:
[1] = molecular target: T1, Adrenergic receptor alpha-2 (Rattus norvegicus, UniProt P22086+P19328+P22909); assay: Alpha-2 adrenergic receptor antagonistic activity in rat vas deferens vs clonidine; format: functional, tissue-based
T1 sequence (P22086 whole entry): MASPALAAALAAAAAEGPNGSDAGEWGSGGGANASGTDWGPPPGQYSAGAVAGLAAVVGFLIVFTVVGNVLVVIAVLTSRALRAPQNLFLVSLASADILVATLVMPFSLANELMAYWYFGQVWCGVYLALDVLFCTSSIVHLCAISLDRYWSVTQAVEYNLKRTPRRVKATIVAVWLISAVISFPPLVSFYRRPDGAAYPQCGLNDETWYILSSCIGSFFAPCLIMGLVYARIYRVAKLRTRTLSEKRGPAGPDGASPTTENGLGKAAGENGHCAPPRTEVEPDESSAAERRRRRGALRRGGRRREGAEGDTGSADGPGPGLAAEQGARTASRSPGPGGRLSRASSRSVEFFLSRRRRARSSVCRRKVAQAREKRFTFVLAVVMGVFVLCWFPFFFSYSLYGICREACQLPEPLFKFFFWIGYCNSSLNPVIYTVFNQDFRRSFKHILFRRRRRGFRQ
T1 sequence (P19328 whole entry): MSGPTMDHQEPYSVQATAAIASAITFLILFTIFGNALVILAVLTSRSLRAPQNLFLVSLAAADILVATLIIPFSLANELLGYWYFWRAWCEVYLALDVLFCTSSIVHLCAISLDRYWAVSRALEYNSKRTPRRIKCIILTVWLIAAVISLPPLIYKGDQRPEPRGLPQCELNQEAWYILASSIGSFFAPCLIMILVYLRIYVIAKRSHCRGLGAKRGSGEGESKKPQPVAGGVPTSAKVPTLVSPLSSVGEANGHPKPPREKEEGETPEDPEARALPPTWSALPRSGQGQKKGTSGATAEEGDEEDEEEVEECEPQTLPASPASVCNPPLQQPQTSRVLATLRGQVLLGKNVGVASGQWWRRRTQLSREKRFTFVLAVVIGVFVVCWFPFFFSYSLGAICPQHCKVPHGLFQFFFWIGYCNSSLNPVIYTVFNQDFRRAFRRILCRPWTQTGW
T1 sequence (P22909 whole entry): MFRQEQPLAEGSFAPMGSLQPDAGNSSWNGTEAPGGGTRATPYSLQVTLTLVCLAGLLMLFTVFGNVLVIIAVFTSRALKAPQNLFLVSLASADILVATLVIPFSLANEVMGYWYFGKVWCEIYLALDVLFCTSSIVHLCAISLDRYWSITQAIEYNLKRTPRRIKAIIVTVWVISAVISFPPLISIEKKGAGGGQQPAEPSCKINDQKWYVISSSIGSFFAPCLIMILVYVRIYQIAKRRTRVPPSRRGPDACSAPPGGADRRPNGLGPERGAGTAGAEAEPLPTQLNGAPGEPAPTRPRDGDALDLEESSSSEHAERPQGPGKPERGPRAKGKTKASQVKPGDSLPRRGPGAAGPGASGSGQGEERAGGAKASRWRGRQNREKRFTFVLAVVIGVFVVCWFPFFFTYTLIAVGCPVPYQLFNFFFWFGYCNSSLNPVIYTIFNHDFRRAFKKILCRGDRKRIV

[2] = molecular target: T1, Adrenergic receptor alpha-2; assay: Binding affinity against alpha-2 adrenergic receptor was determined by the displacement of [3H]clonidine from rat brain cortical membranes; format: cell membranes, Membrane
Mus musculus = assay: Antagonistic activity against clonidine-induced antinociception in mouse after po administration; format: functional
Method in brief: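 Swiss Webster mice (18–24 g), 10 per treatment. Test compound was given orally in 0.9% NaCl at 10 mL/kg. […] Mice were observed 5–10 min after PPQ, and those writhing at least 3 times were counted as percent reversal.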

[3] = molecular target: T1, Adrenergic receptor alpha-2; assay: Alpha-2 adrenergic receptor antagonistic activity in rat vas deferens vs clonidin; format: functional, tissue-based
Method in brief: (§1)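 Vasa deferentia from Sprague-Dawley rats (180–250 g) mounted between platinum ring electrodes at 1 g resting tension in oxygenated Krebs at 37 °C. Single-pulse electrical stimulation (1 ms, 0.15 Hz, lowest voltage giving maximal contraction).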

[4] = molecular target: T1, Adrenergic receptor alpha-2; assay: The compound was evaluated for the alpha-2 adrenergic receptor antagonistic activity in rat vas deferens vs clonidin; format: functional, tissue-based; method in brief: as §1
[5] = molecular target: T1, Adrenergic receptor alpha-2; assay: Alpha-2 adrenergic receptor agonistic activity in rat vas deferens.
[6] = molecular target: T2, Adrenergic receptor alpha-1 (Rattus norvegicus, UniProt P15823+P23944+P43140); assay: Binding affinity against alpha-1 adrenergic receptor was determined by the displacement of [3H]prazosin from rat brain cortical membranes; value ranges from 7.8-34.6; format: cell membranes, Membrane
T2 sequence (P15823 whole entry): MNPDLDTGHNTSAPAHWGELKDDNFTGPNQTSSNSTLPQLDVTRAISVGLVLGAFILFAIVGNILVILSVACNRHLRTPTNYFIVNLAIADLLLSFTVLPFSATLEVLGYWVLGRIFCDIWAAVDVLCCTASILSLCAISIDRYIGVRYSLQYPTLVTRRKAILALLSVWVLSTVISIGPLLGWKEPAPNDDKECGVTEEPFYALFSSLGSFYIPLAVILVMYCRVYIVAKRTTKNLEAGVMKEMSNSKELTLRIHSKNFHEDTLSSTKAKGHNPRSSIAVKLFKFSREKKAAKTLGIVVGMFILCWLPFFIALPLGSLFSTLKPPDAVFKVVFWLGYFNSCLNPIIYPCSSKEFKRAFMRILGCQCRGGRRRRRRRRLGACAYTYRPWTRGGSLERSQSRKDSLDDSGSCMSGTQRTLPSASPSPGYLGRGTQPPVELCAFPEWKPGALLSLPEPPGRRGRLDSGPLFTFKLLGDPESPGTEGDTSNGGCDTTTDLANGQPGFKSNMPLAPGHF
T2 sequence (P23944 whole entry): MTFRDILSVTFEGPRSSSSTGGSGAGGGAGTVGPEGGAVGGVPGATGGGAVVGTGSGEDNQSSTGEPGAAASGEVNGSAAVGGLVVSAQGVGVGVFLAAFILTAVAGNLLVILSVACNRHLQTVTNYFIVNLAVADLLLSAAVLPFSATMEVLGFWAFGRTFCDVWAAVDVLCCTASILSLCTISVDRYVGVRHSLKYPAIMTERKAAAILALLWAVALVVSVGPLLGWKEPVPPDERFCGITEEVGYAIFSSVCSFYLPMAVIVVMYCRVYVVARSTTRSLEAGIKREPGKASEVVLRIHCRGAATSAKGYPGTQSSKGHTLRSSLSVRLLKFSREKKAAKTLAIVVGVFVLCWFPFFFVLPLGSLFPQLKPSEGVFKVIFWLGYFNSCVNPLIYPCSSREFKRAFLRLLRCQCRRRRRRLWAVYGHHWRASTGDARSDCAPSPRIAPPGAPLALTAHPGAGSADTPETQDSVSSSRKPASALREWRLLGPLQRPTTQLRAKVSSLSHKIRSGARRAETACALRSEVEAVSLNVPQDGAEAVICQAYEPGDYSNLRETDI
T2 sequence (P43140 whole entry): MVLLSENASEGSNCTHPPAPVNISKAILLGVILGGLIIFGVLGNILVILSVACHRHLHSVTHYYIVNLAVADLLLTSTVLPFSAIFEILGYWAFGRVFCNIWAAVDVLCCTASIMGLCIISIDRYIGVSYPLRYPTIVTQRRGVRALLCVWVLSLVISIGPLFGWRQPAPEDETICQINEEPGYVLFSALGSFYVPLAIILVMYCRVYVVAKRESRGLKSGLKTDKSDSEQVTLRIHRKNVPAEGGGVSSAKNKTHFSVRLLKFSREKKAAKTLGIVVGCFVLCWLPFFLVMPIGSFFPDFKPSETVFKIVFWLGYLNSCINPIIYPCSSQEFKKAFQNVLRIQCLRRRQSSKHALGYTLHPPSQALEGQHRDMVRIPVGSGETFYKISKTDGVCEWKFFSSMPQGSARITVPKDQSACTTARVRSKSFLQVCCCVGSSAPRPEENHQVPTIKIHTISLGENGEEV
Method in brief: (§2)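 Rat cortex was homogenized in 50 mM Tris pH 7.7, washed twice by centrifugation at 48000g and resuspended in 150 volumes. […] Nonspecific binding was defined with 10 μM phentolamine. Bound label was counted on filters, in triplicate. IC50 by logit plot, converted to Ki by Cheng-Prusoff.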

[7] = molecular target: T2, Adrenergic receptor alpha-1; assay: The compound was evaluated for the alpha-1 adrenergic receptor antagonistic activity in rat vas deferens vs methoxamine alpha-1 adrenoceptor antagonism; format: functional, tissue-based
Method in brief: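 Vasa deferentia from Sprague-Dawley rats (180–250 g) mounted at 1 g resting tension in oxygenated Krebs at 31 °C. Methoxamine was the reference α1 agonist. Agonist concentration-effect curves were run without and with at least three antagonist concentrations after 10 min preincubation. Potency was taken from Schild analysis, mean of at least three preparations from separate animals.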

[8] = molecular target: T2, Adrenergic receptor alpha-1; assay: Binding affinity against alpha-1 adrenergic receptor was determined by the displacement of [3H]prazosin from rat brain cortical membranes; value ranges from 4.6-30.6; format: cell membranes, Membrane; method in brief: as §2
[9] = molecular target: T2, Adrenergic receptor alpha-1; assay: Binding affinity against alpha-1 adrenergic receptor was determined by the displacement of [3H]prazosin from rat brain cortical membranes; value ranges from 6.06-7.06; format: cell membranes, Membrane; method in brief: as §2
[10] = molecular target: T3, Adrenergic receptor alpha-2 (Rattus norvegicus) (UniProt P22086+P19328+P22909); assay: The compound was evaluated for the alpha-2 adrenergic receptor antagonistic activity in rat vas deferens vs clonidine; i = the compound contracted the tissue at 100 nM; format: functional, tissue-based; conditions: filed as agonist; method in brief: as §1
[11] = molecular target: T1, Adrenergic receptor alpha-2; assay: The compound was evaluated for the alpha-2 adrenergic receptor agonistic activity in rat vas deferens; the effect was not yohimbine reversible.
[12] = molecular target: T3, Adrenergic receptor alpha-2 (Rattus norvegicus); assay: The compound was evaluated for the alpha-2 adrenergic receptor antagonistic activity in rat vas deferens vs clonidin; l = compound contracted the tissue at 100nM, which is an alpha-1 agonist like response; format: functional, tissue-based; conditions: filed as agonist

Row | Compound | Ki [2] [nM] | ED50 (Mus musculus) [mg/kg] | pA2 [3] | other results
1 | c1ccc2c(c1)CC(C1=NCCN1)N2 (stereo not given) | 2.11 | – | – | pA2 [1]: 8.16
2 | COC(=O)[C@@H]1[C@H]2C[C@H]3c4[nH]c5ccccc5c4CCN3C[C@@H]2CC[C@@H]1O [YOHIMBINE] | – | 0.6 | – | –
3 | C[C@@H]1Cc2ccccc2N(C)[C@@H]1C1=NCCN1 | 719 | – | 5.88 | –
4 | c1ccc2c(c1)CCN2C1=NCCN1 | > 1000 | – | – | –
5 | CN1c2c(Cl)cc(Cl)cc2CC1C1=NCCN1 (stereo not given) | 12.3 | – | 8 | –
6 | C[C@@H]1c2ccccc2N(C)[C@@H]1C1=NCCN1 | 6.9 | > 300 | – | pA2 [4]: < 6; IC50 [5]: 3.29 nM
7 | C=CC[C@@]1(C2=NCCN2)Cc2ccccc2N1C | 77 | – | – | pA2 [4]: 6.96; IC50 [5]: > 1000 nM
8 | Cn1c(C2=NCCN2)cc2ccccc21 | > 1000 | – | – | pA2 [1]: > 6
9 | C[C@@H]1Cc2ccccc2N[C@@H]1C1=NCCN1 | > 1000 | – | < 6 | IC50 [5]: > 1000 nM
10 | CN1c2ccc(Cl)cc2CC1C1=NCCN1 (stereo not given) | 1.9 | – | 8.56 | –
11 | CN1c2ccc(Cc3ccccc3)cc2CC1C1=NCCN1 (stereo not given) | 53.6 | > 100 | 7.59 | –
12 | CCCN1c2ccccc2CC1C1=NCCN1 (stereo not given) | 1.93 | 100 | 8.76 | –
13 | CN1c2c(Cl)cccc2CC1C1=NCCN1 (stereo not given) | 0.72 | 0.1 | – | pA2 [4]: 8.8
14 | CC(C)N(C[C@@]1(C2=NCCN2)Cc2ccccc2N1C)C(C)C | 25.1 | – | – | IC50 [5]: 94.8 nM
15 | CN1c2ccccc2C[C@@]1(C)C1=NCCN1 | 3.4 | – | – | pA2 [4]: 7.55; IC50 [5]: > 300 nM
16 | CCCCN1c2ccccc2CC1C1=NCCN1 (stereo not given) | 3.5 | 4 | – | pA2 [1]: 8.8
17 | CN1c2ccc(F)cc2CC1C1=NCCN1 (stereo not given) | 0.91 | – | 8.45 | Ki [6]: 16.4 nM; pA2 [7]: 8.03

Row | Compound | Ki [2] [nM] | ED50 (Mus musculus) [mg/kg] | pA2 [3] | other results
18 | c1ccc(CCN2c3ccccc3CC2C2=NCCN2)cc1 (stereo not given) | 6 | 6 | – | –
19 | CN1c2ccccc2CC1C1=NCCN1 (stereo not given) | 0.45 | 1.3 | 8.65 | Ki [8]: 10.5 nM; pA2 [7]: 7.75
20 | CCOCCN1c2ccccc2CC1C1=NCCN1 (stereo not given) | 26 | 20.5 | – | pA2 [1]: 7.81
21 | CCN1c2ccccc2CC1C1=NCCN1 (stereo not given) | 0.91 | 2.6 | 8.91 | –
22 | CCC[C@@]1(C2=NCCN2)Cc2ccccc2N1C | 260 | – | 6.6 | IC50 [5]: > 1000 nM
23 | c1ccc(CN2c3ccccc3CC2C2=NCCN2)cc1 (stereo not given) | 2.3 | 7 | 7.93 | –
24 | CN1c2ccccc2CCC1C1=NCCN1 (stereo not given) | 1.52 | – | 8.13 | –
25 | C=CCN1c2ccccc2CC1C1=NCCN1 (stereo not given) | 0.47 | – | – | pA2 [1]: 9.07; Ki [9]: 6.56 nM; pA2 [7]: 8.02
26 | C[C@H]1c2ccccc2N(C)[C@@H]1C1=NCCN1 | 72.3 | – | 6.96 | IC50 [5]: > 1000 nM
27 | Cn1c(CC2=NCCN2)cc2ccccc21 | 46.7 | 100 | – | pA2 [1]: 7.48
28 | c1ccc2c(c1)OCC(C1=NCCN1)O2 (stereo not given) [IDAZOXAN] | – | 1.6 | – | –
29 | CN1c2ccccc2CC1CC1=NCCN1 (stereo not given) | 355 | – | – | pA2 [1]: < 6
30 | c1ccc(N2c3ccccc3CC2C2=NCCN2)cc1 (stereo not given) | 4.2 | – | – | pA2 [10]: Agonist
31 | COC[C@@]1(C2=NCCN2)Cc2ccccc2N1C | 38 | – | – | IC50 [11]: 131 nM
32 | c1ccc2c(c1)CCC(C1=NCCN1)N2 (stereo not given) | 13.8 | – | 8.03 | –
33 | CN(CC1=NCCN1)c1ccccc1 | 3.9 | – | – | pA2 [12]: Agonist

Source: ChEMBL document CHEMBL1123827, “Alpha 2-adrenergic agonists/antagonists: the synthesis and structure-activity relationships of a series of indolin-2-yl and tetrahydroquinolin-2-yl imidazolines” (J Med Chem, 1987)
